Results on 15 molecules are retold here after ChEMBL document CHEMBL4342411, “Novel multitarget 5-arylidenehydantoins with arylpiperazinealkyl fragment: Pharmacological evaluation and investigation of cytotoxicity and metabolic stability” (Bioorg Med Chem, 2019).

By inhibition is commonly meant the share of the control response that was lost under treatment. What is called pKi is −log10 of the Ki, conventionally taken in molar units. Broadly, the Emax is the size of the effect at its maximum, as opposed to the concentration needed. By pIC50 is commonly meant the negative decadic logarithm of the IC50, by convention in mol/L. What is called half-life is the time needed for the level to fall by half in the phase considered. A high value points to slow decline.

SMILES strings stand for the structures. pIC50, pKi: −log10 of the molar value.

Data set [1] has as its target 5-hydroxytryptamine receptor 6 (Homo sapiens) (UniProt P50406). Briefly: Displacement of [3H]-LSD from human recombinant 5-HT6 receptor expressed in CHO cells at 10^-7 M incubated for 60 mins by microbeta2 scintillation counter relative to control. Format: cell-based. The procedure, abridged: (§1)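 Radioligand displacement from recombinant human receptor membranes, tested at two final concentrations (10^-6 and 10^-7 M), with scintillation counting. Results were expressed as percent inhibition of specific binding.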

For data set [2], the target named is 5-hydroxytryptamine receptor 2A (Homo sapiens) (UniProt P28223). Conditions: HEK293, at 0.1 µM.
Chain of 5-hydroxytryptamine receptor 2A (Homo sapiens) (P28223 whole entry): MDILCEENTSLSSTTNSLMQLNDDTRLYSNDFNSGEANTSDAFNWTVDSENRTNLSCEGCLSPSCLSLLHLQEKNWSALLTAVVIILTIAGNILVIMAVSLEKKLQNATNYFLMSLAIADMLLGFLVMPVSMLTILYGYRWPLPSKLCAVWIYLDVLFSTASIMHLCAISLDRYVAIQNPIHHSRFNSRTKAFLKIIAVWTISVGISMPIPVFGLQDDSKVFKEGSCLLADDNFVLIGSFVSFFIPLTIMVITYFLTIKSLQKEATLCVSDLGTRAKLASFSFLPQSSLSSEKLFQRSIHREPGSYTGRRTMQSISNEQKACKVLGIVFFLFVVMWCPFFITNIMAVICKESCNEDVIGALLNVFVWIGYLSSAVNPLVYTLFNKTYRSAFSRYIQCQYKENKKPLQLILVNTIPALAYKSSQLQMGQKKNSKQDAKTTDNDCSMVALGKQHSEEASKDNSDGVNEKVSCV
Data set [3] has as its target T1, 5-hydroxytryptamine receptor 7 (Homo sapiens, UniProt P34969). The data set is described as follows: biochemical. Format: cell-based, CHO.
Data set [4] addresses 5-hydroxytryptamine receptor 2A (Homo sapiens) (UniProt P28223). Conditions: HEK293, at 1 µM.
Data set [5] addresses 3',5'-cyclic-AMP phosphodiesterase 4B (Homo sapiens) (UniProt Q07343). The data set is described as follows: Inhibition of human recombinant full length N-terminal GST-tagged PDE4B1 expressed in baculovirus infected Sf9 cells at 10^-5 M using cAMP as substrate incubated for 20 mins followed by substrate addition by luciferase assay relative to control.
The target of data set [6] is T2, 5-hydroxytryptamine receptor 1A (Homo sapiens, UniProt P08908).
T2 sequence (P08908 whole entry): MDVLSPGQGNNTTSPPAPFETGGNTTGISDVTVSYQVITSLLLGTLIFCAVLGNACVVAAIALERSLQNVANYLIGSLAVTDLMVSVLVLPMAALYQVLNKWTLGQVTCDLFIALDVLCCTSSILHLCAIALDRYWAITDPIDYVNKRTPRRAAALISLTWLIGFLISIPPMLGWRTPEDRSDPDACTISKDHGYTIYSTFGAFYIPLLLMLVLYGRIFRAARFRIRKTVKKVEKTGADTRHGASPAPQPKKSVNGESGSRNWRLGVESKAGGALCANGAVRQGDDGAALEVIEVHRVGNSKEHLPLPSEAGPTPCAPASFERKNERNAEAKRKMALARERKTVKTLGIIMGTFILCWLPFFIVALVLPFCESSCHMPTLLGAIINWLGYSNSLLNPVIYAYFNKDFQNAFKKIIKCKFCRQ
The data set is described as follows: Displacement of [3H]-8-OH-DPAT from human recombinant 5-HT1A receptor expressed in HEK293 cells incubated for 60 mins by microbeta2 scintillation counter. Type of data set: cell-based.

The target of data set [7] is 5-hydroxytryptamine receptor 6 (Homo sapiens) (UniProt P50406). The data set is described as follows: Displacement of [3H]-LSD from human recombinant 5-HT6 receptor expressed in CHO cells at 10^-6 M incubated for 60 mins by microbeta2 scintillation counter relative to control. Format: cell-based. The gist of the method: as §1
Chain of 5-hydroxytryptamine receptor 6 (Homo sapiens) (P50406 whole entry): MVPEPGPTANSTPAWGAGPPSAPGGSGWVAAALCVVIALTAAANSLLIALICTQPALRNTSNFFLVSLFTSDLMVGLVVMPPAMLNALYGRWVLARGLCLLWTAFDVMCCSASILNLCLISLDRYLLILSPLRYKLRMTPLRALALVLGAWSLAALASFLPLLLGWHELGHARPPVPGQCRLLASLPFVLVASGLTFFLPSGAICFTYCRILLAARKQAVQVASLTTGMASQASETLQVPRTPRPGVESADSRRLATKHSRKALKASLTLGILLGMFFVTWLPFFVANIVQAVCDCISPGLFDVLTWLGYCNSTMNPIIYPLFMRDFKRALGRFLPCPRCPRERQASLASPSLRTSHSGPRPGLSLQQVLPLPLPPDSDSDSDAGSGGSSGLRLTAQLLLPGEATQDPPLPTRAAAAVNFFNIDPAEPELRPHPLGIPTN
(In general: Loss of bound radioactivity is the signal in a displacement assay; it reports binding, not function.)

Data set [8] has as its target T1, 5-hydroxytryptamine receptor 7. The data set is described as follows: Antagonist activity at human recombinant 5-HT7 receptor expressed in CHOK1 cells measured after 60 mins in the presence of serotonin by LANCE TR-FRET assay relative to control. Format: cell-based.
The target in data set [9] is 3',5'-cyclic-AMP phosphodiesterase 4B (Homo sapiens) (UniProt Q07343). Particulars: Sf9, 10^-5.5 M.
Chain of 3',5'-cyclic-AMP phosphodiesterase 4B (Homo sapiens) (Q07343 whole entry): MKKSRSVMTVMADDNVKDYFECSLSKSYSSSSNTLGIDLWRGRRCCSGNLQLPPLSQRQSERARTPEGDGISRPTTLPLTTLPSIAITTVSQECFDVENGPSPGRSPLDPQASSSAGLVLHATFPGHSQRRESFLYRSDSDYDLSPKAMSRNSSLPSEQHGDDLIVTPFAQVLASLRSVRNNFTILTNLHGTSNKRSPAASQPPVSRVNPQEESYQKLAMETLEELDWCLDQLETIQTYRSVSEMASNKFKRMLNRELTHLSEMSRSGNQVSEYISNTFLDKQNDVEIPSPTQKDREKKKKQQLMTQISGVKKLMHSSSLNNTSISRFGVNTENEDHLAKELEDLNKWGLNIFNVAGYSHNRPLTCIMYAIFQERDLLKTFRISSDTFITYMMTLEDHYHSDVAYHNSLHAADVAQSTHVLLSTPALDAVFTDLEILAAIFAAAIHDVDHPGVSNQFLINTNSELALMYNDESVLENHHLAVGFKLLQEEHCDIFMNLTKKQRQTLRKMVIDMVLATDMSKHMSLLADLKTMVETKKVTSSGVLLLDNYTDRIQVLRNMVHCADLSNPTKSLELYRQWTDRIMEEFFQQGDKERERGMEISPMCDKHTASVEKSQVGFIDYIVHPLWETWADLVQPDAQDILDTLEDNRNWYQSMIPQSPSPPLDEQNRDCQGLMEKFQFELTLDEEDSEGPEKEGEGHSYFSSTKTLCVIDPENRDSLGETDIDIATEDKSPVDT
The next data set relates to PC-3. Briefly: Cytotoxicity against human PC3 cells assessed as growth inhibition measured after 72 hrs by MTT assay. Format: functional, cell-based. Particulars: PC-3, 72 h. The gist of the method: (§2)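 Cells were seeded at 1 × 10^4 per well: SW480 in MEM, PC3 in RPMI 1640, HaCaT in DMEM high glucose, each with 10% FBS. Compounds were added at 10–140 µM and incubated for 72 h. MTT was then added at 0.5 mg/mL in serum-free medium for 4 h at 37 °C. Formazan was dissolved in DMSO/isopropanol (1:1) and read at 570 nm. IC50 was given in µM; untreated cells served as control.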

The next data set relates to SW480. Briefly: Cytotoxicity against human SW480 cells assessed as growth inhibition measured after 72 hrs by MTT assay. Format: functional, cell-based. Particulars: SW480, 72 h. The gist of the method: as §2
A general note: Tetrazolium dyes change colour on reduction, which living cells bring about.

A further data set has as its system HaCaT. The data set is described as follows: Cytotoxicity against human HaCaT cells assessed as growth inhibition measured after 72 hrs by MTT assay. Format: cell-based. The procedure, abridged: as §2
Another data set in a line: in vitro. Particulars: CD1, mouse, microsomes.

T1 sequence (P34969 whole entry): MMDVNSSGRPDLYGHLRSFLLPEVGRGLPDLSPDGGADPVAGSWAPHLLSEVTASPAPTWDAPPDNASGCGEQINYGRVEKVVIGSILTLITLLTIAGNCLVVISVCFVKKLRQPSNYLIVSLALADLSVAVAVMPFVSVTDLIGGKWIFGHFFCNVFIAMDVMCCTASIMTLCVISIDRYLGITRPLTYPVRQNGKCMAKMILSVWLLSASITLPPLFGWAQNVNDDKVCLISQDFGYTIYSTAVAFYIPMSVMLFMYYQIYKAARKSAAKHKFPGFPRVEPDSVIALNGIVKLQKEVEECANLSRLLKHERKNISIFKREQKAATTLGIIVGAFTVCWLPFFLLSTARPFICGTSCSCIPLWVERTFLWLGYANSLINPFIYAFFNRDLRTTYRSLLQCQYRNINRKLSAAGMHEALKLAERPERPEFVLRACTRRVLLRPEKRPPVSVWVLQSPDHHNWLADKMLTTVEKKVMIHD

For `COc1ccc(/C=C2\NC(=O)N(CCCN3CCN(c4ncccn4)CC3)C2=O)cc1OC`, the inhibition in data set [1] is 8%; in [2] it was 23%; in data set [4], 78%; in data set [5] it was 1%; in [7], 15%. For the same molecule, the negative-log Ki (pKi) in data set [3] is 7.13; in data set [6], 7.92.
For the molecule `COc1ccc(/C=C2\NC(=O)N(CCCN3CCN(c4ncccn4)CC3)C2=O)cc1OC1CCCC1`, the inhibition in data set [1] worked out at 0%; in [2], 33%; in data set [4], 89%; in [5] it was 9%; in [7], 23%. In addition, the pKi is under 6.00 in data set [3] and 7.07 in [6].
For the molecule `COc1ccc(/C=C2\NC(=O)N(CCCN3CCN(c4ccccc4OC)CC3)C2=O)cc1OC1CCCC1`, the inhibition worked out at 0% in data set [1]; 44% in data set [2]; 96% in data set [4]; 3% in data set [5]; 13% in data set [7]. For the same molecule, the pKi was 8.22 in data set [3] and 7.43 in data set [6].
In the case of `COc1ccc(/C=C2\NC(=O)N(CCCCN3CCN(c4ccccc4OC)CC3)C2=O)cc1OC`, the inhibition in data set [1] worked out at 0%; in data set [2], 31%; in data set [4], 87%; in data set [5], 8%; in data set [7], 9%. The pKi in [3] is 7.80; in data set [6], 8.15.
Take `CC1CCN(CC[C@H]2CCCN2S(=O)(=O)c2cccc(O)c2)CC1`: in [8], the Emax was found to be 8%.
With `COc1ccc(/C=C2\NC(=O)N(CCCN3CCN(c4cccc(Cl)c4Cl)CC3)C2=O)cc1OC`, the inhibition in data set [1] was 0%; in data set [2] it was 61%; in data set [4] it was 97%; in [5] it was 5%; in [7], 72%. Also, the pKi is 7.66 in data set [3] and 7.28 in data set [6].
In the case of `COc1ccc(/C=C2\NC(=O)N(CCCCN3CCN(c4cccc(Cl)c4Cl)CC3)C2=O)cc1OC1CCCC1`, the inhibition came to 8% in [1]; 39% in data set [2]; 90% in data set [4]; 3% in [5]; 34% in [7]. For the same molecule, the negative-log Ki (pKi) in data set [3] was 6.90; in data set [6], 6.88.
With `COc1ccc(/C=C2\NC(=O)N(CCCCN3CCN(c4ncccn4)CC3)C2=O)cc1OC`, the inhibition in data set [1] was found to be 0%; in [2] it was 0%; in data set [4], 41%; in [5] it was 14%; in data set [7] it was 0%. In addition, the pKi in data set [3] is 6.03; in data set [6], 7.35.
As for `COc1ccc(C2CNC(=O)C2)cc1OC1CCCC1` (stereo not drawn), in data set [9], the inhibition was 84%.
As for `COc1cccc2c1C(=O)c1c(O)c3c(c(O)c1C2=O)C[C@@](O)(C(=O)CO)C[C@@H]3O[C@H]1C[C@H](N)[C@H](O)[C@H](C)O1` [DOXORUBICIN], the values for the pIC50 in the data set on PC-3, in the data set on SW480 and in the data set on HaCaT were 6.23, 6.54 and 6.63, respectively.
As to `COc1ccc(/C=C2\NC(=O)N(CCCN3CCN(c4cccc(Cl)c4Cl)CC3)C2=O)cc1OC1CCCC1`, the inhibition in [1] came out at 0%; in data set [2] it was 27%; in data set [4], 96%; in data set [5] it was 3%; in data set [7], 70%. The negative logarithm of the Ki (pKi) in data set [3] was 6.42; in data set [6] it was under 6.00.
Take `CSc1ccc2c(c1)C(N1CCN(C)CC1)Cc1ccccc1S2` (stereo not drawn): the inhibition in data set [1] and in [7] was 99% throughout.
In the case of `COc1ccc(/C=C2\NC(=O)N(CCCCN3CCN(c4ncccn4)CC3)C2=O)cc1OC1CCCC1`, the inhibition amounted to 0% in [1]; 19% in data set [2]; 78% in data set [4]; 10% in data set [5]; 8% in data set [7]. The values for the pKi in data set [3] and in data set [6] were 6.53 and 7.19, respectively.
In “in vitro”, `CC(C)NCC(O)COc1cccc2ccccc12` (stereo not drawn) [PROPRANOLOL] registered a half-life of 1.41 h.
With `COc1ccc(/C=C2\NC(=O)N(CCCN3CCN(c4ccccc4OC)CC3)C2=O)cc1OC`, the inhibition in data set [1] came to 0%; in data set [2], 25%; in data set [4], 83%; in [5], 9%; in [7], 0%. Further, the values for the pKi in [3] and in data set [6] were 7.38 and 7.89, respectively.
